Assay results as given in ChEMBL document CHEMBL1157311, “Aurilides B and C, cancer cell toxins from a Papua New Guinea collection of the marine cyanobacterium Lyngbya majuscula” (2006).
The source made the active and inactive calls. The rule behind the calls is not given here.

Key:
UACC-62 = assay: Growth inhibition of human UACC62 cells; format: functional
Hs-578T = assay: Growth inhibition of human HS578T cells; format: functional
UACC-257 = assay: Growth inhibition of human UACC257 cells; format: functional
EKVX = assay: Growth inhibition of human EKVX cells; format: functional
IGROV-1 = assay: Growth inhibition of human IGROV1 cells; format: functional
SK-MEL-5 = assay: Growth inhibition of human SK-MEL-5 cells; format: functional
[1] = Growth inhibition of human OVACR4 cells; format: functional
HCT-15 = assay: Growth inhibition of human HCT15 cells; format: functional
MDA-MB-231 = assay: Growth inhibition of human MDA-MB-231 cells; format: functional
NCI/ADR-RES = assay: Growth inhibition of human NCI/ADR-RES cells; format: functional
[2] = Growth inhibition of human OVACR5 cells; format: functional
NCI-H23 = assay: Growth inhibition of human NCI-H23 cells; format: functional
HT-29 = assay: Growth inhibition of human HT29 cells; format: functional
K562 = assay: Growth inhibition of human K562 cells; format: functional
A10 = assay: Disruption of microfilament in rat A10 cells at 2.9 uM after 24 hrs by rhodamine-phalloidin assay; format: functional, cell-based
In short: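 A-10 smooth muscle cells grown on glass coverslips in BME with 10% fetal calf serum and exposed 24 h. Fixed in 3% paraformaldehyde, permeabilised with 0.2% Triton X-100, reduced with NaBH4, then stained 45 min with 100 nM TRITC-phalloidin for actin and with DAPI for DNA. Microfilament network scored by fluorescence microscopy.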

TK-10 = assay: Growth inhibition of human TK10 cells; format: functional
T47D = assay: Growth inhibition of human T47D cells; format: functional
M14 = assay: Growth inhibition of human M14 cells; format: functional
[3] = Growth inhibition of human OVACR3 cells; format: functional
SF-539 = assay: Growth inhibition of human SF539 cells; format: functional
A549 = assay: Growth inhibition of human A549 cells; format: functional
[4] = Growth inhibition of human RPMI8266 cells; format: functional
SR = assay: Growth inhibition of human SR cells; format: functional
SK-MEL-28 = assay: Growth inhibition of human SK-MEL-28 cells; format: functional
SNB-19 = assay: Growth inhibition of human SNB19 cells; format: functional
LOX IMVI = assay: Growth inhibition of human LOX IMVI cells; format: functional
[5] = Growth inhibition of human […] cells; format: functional
[6] = Cytotoxicity against mouse Neuro2a cells after 48 hrs by MTT assay; format: functional; conditions: N2a, read-out: LC50 (the source's name)
In short: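 Cells seeded at 6000/well and grown 24 h, then given test chemicals dissolved in DMSO and diluted in serum-free medium (DMSO under 0.5% final). Viability read by MTT reduction after 48 h exposure; LC50 reported. Method follows Alley et al.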

[7] = read-out: pLC50 (the source's name) (converted)

CC/C=C(\C)[C@H]1OC(=O)[C@H](C)N(C)C(=O)[C@H](C(C)C)NC(=O)CN(C)C(=O)[C@H]([C@H](C)CC)N(C)C(=O)[C@H](C(C)C)NC(=O)[C@@H]([C@@H](C)CC)OC(=O)/C(C)=C/C[C@H](O)[C@@H]1C [AURILIDE B]
GI50 (UACC-62): < 10 nM | TGI (UACC-62; read-out: pTGI): < 10 nM | CC50 (Hs-578T; [7]): > 100 µM | TGI (Hs-578T; read-out: pTGI (converted)): 708 nM | GI50 (UACC-257): < 10 nM | CC50 (UACC-257; [7]): < 10 nM | TGI (UACC-257; read-out: pTGI): < 10 nM | GI50 (EKVX): < 10 nM | CC50 (EKVX; [7]): < 10 nM | TGI (EKVX; read-out: pTGI): < 10 nM | GI50 (IGROV-1): < 10 nM | CC50 (IGROV-1; [7]): > 100 µM | TGI (IGROV-1; read-out: pTGI): < 10 nM | GI50 (SK-MEL-5): 219 nM | CC50 (SK-MEL-5; [7]): 3.02 µM | TGI (SK-MEL-5; read-out: pTGI (converted)): 490 nM | GI50 [1]: < 10 nM | CC50 [1, 7]: > 100 µM | TGI ([1]; read-out: pTGI): < 10 nM | GI50 (HCT-15): < 10 nM | CC50 (HCT-15; [7]): > 100 µM | TGI (HCT-15; read-out: pTGI (converted)): 170 nM | GI50 (MDA-MB-231): < 10 nM | TGI (MDA-MB-231; read-out: pTGI): < 10 nM | GI50 (NCI/ADR-RES): < 10 nM | CC50 (NCI/ADR-RES; [7]): < 10 nM | TGI (NCI/ADR-RES; read-out: pTGI): < 10 nM | GI50 [2]: < 10 nM | CC50 [2, 7]: < 10 nM | TGI ([2]; read-out: pTGI): < 10 nM | GI50 (NCI-H23): < 10 nM | CC50 (NCI-H23; [7]): < 10 nM | TGI (NCI-H23; read-out: pTGI): < 10 nM | GI50 (HT-29): < 10 nM | CC50 (HT-29; [7]): > 100 µM | TGI (HT-29; read-out: pTGI): > 100 µM | GI50 (K562): < 10 nM | CC50 (K562; [7]): 100 nM | TGI (K562; read-out: pTGI): < 10 nM | Activity (A10): Active | GI50 (TK-10): < 10 nM | CC50 (TK-10; [7]): < 10 nM | TGI (TK-10; read-out: pTGI): < 10 nM | GI50 (T47D): < 10 nM | CC50 (T47D; [7]): > 100 µM | GI50 (M14): < 10 nM | CC50 (M14; [7]): < 10 nM | TGI (M14; read-out: pTGI): < 10 nM | GI50 [3]: < 10 nM | TGI ([3]; read-out: pTGI): < 10 nM | GI50 (SF-539): < 10 nM | CC50 (SF-539; [7]): < 10 nM | TGI (SF-539; read-out: pTGI): < 10 nM | GI50 (A549): < 10 nM | CC50 (A549; [7]): < 10 nM | TGI (A549; read-out: pTGI): < 10 nM | GI50 [4]: < 10 nM | CC50 [4, 7]: > 100 µM | TGI ([4]; read-out: pTGI): < 10 nM | GI50 (SR): < 10 nM | CC50 (SR; [7]): < 10 nM | TGI (SR; read-out: pTGI): < 10 nM | GI50 (SK-MEL-28): < 10 nM | CC50 (SK-MEL-28; [7]): > 100 µM | TGI (SK-MEL-28; read-out: pTGI): < 10 nM | GI50 (SNB-19): < 10 nM | CC50 (SNB-19; [7]): > 100 µM | TGI (SNB-19; read-out: pTGI (converted)): 19.9 nM | GI50 (LOX IMVI): < 10 nM | GI50 [5]: < 10 nM | TGI ([5]; read-out: pTGI): < 10 nM | CC50 [6]: 10 nM
